The subject of assay [1] is Human immunodeficiency virus 1. The assay is described as follows: In vitro reduction of p24 by 90% in Efavirenz resistant HIV-1 (K103R, V179D, P225H) infected C8166 cells. Format: functional. Conditions: Human immunodeficiency virus 1, C8166. An outline of the steps:
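C8166 cells (1×10^4/well) with compound dilutions infected with K103R–V179D–P225H HIV-1 (IIIB passaged in C8166 under efavirenz up to 2 μM), 37 °C; p24 antigen measured by immunoenzymatic kit alongside WT IIIB. EC90 = concentration cutting p24 by 90%; mean of three experiments.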

A short description of assay [2]: In vitro concentration required to reduce the amount of p24 by 90% in WTIIIB infected C8166 cells. The assay is classed as functional. To be noted: Homo sapiens. An outline of the steps: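 C8166 cells (1×10^4 per well) in RPMI 1640 with 10% FCS, exposed to serial compound dilutions (DMSO stock 200 mM, diluted in medium), then infected with HIV-1 IIIB from H9/IIIB supernatants, inoculum sized for complete cytopathicity at day 4; incubation at 37 °C; p24 measured by immunoenzymatic kit; EC90 = concentration cutting p24 by 90%; means of three experiments.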

The next assay deals with MT4. The assay is described as follows: In vitro cytotoxicity against mock infected MT-4 cells. The assay is classed as functional. To be noted: Homo sapiens. An outline of the steps: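 Mock-infected MT-4 cells (1×10^4 per well) in RPMI 1640 with 10% FCS, 37 °C, 5% CO2, exposed to serial compound dilutions (DMSO stock 200 mM, diluted in medium), run in parallel with antiviral wells; viability read by MTT; CC50 = concentration reducing viability by 50%; means of three separate experiments, triplicate samples.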

Assay [3] relates to Human immunodeficiency virus 1. The assay is described as follows: Inhibition of Efavirenz resistant HIV-1 (Y181C) induced cytopathicity in MT-4 cells. Format: functional, organism-based. Conditions: Human immunodeficiency virus 1, MT4. Summed up:
(§1)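 MT-4 cells (1×10^4/well) with test compound dilutions (from 200 mM DMSO stock) infected with mutant HIV-1 at a CCID50 dose causing complete cytopathicity by day 4, 37 °C; viability by MTT. Y181C from clinical isolate passaged under nevirapine; K103N–Y181C from IIIB passaged under BI-RG 587. EC50 = 50% protection; mean of three experiments.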
Background: Cytopathic effects are the visible damage that an infection or toxin causes in cultured cells.

Assay [4] has as its system Human immunodeficiency virus 1. The assay is described as follows: Inhibition of HIV-1 (IIIB) induced cytopathicity in MT-4 cells. The assay is classed as functional, organism-based. Conditions: Human immunodeficiency virus 1, MT4. An outline of the steps:
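HIV-1 IIIB (from persistently infected H9/IIIB supernatant) added to MT-4 cells (1×10^4/well) with graded compound concentrations, dose set to give full cytopathicity by day 4, 37 °C. Cell viability read by MTT; EC50 = concentration giving 50% protection. Mean of three experiments.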

Assay [5] concerns Human immunodeficiency virus 1. The assay is described as follows: Inhibition of Efavirenz resistant HIV-1 (K103N-Y181C) induced cytopathicity in MT-4 cells. The assay is classed as functional, organism-based. Conditions: Human immunodeficiency virus 1, MT4. An outline of the steps:
as §1

Assay [6] in a line: Selectivity index (Ratio of CC50/EC50). The assay is classed as functional. An outline of the steps: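 Ratio of CC50 (MTT viability of mock-infected MT-4 cells) to EC50 (MTT protection of MT-4 cells from cytopathicity of HIV-1 IIIB, inoculum giving complete cytopathicity at day 4, 37 °C); both run in parallel on the same compound dilution series.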

With `O=C1Nc2ccc(Cl)cc2[C@@](C#CC2CC2)(C(F)(F)F)O1` [EFAVIRENZ], the EC90 (in general, the concentration at which the effect reaches the 90% level) in assay [1] turned out to be 1800 nM; in assay [2] it was 8 nM. The midpoint of cytotoxicity in the assay with MT4, the CC50, lay at 35000 nM.

`Cc1cc(C)cc(S(=O)(=O)c2c(C(=O)NC(C)C(=O)NN)[nH]c3ccc(Cl)cc23)c1` (stereo not drawn): the figures for the EC90 in assay [1] and in assay [2] were 700 nM and 70 nM, respectively. Also, the EC50 (in general, the concentration giving half of the maximal effect) in assay [3] was determined as 140 nM; in assay [4], 30 nM; in assay [5] it was 4700 nM. Further, the CC50 (as a rule, the concentration at which the toxic effect on the cells reaches its halfway point) in the assay with MT4 amounted to 20000 nM. Moreover, in assay [6], the Ratio is 666.

Consider `Cc1ccnc2c1NC(=O)c1cccnc1N2C1CC1` [NEVIRAPINE], for which the EC90 in assay [1] is more than 30000 nM; in assay [2], 120 nM. Moreover, the EC50 is more than 30000 nM in assay [3], 400 nM in assay [4] and more than 30000 nM in assay [5]. In the assay on MT4, this molecule had a CC50 of more than 100000 nM. Besides, the Ratio in assay [6] was more than 270.

With `NC(=O)CNC(=O)c1[nH]c2ccc(Cl)cc2c1S(=O)(=O)c1ccccc1`, the EC90 in assay [1] was found to be 2700 nM. For the same molecule, the results for the EC50 in assay [3], in assay [4] and in assay [5] were 180 nM, 13 nM and more than 20000 nM, respectively. In the assay on MT4, this molecule registered a CC50 of 65000 nM. The Ratio in assay [6] was found to be 5000.

As to `CC(NC(=O)c1[nH]c2ccc(Cl)cc2c1S(=O)(=O)c1ccccc1)C(N)=O` (stereo not drawn), it took 3000 nM to reach the 90% level in assay [1] (EC90). The EC50 in assay [3] was 360 nM; in assay [4], 10 nM; in assay [5], 16000 nM. In the assay with MT4, half-maximal cytotoxicity (CC50) was put at 64000 nM. Besides, the Ratio in assay [6] worked out at 6400.

Regarding `Cc1cc(C)cc(S(=O)(=O)c2c(C(=O)NC(C)C(N)=O)[nH]c3ccc(Cl)cc23)c1` (stereo not drawn), the values for the EC90 in assay [1] and in assay [2] were 40 nM and 4 nM, respectively. Moreover, the EC50 was 10 nM in assay [3], 3 nM in assay [4] and 700 nM in assay [5]. For the same molecule, it took 4000 nM to reach half-maximal cytotoxicity in the assay with MT4 (CC50). For the same molecule, in assay [6], the Ratio is 1330.

In the case of `Cc1cc(C)cc(S(=O)(=O)c2c(C(=O)NCC(N)=O)[nH]c3ccc(Cl)cc23)c1`, the EC90 in assay [1] was 100 nM; in assay [2], 10 nM. The EC50 in assay [3] came out at 30 nM; in assay [4], 6 nM; in assay [5], 800 nM. This molecule also had a cytotoxic concentration (CC50) in the assay on MT4 of 30000 nM. In addition, the Ratio in assay [6] was determined as 5000.

With `NC(=O)c1[nH]c2ccc(Cl)cc2c1S(=O)(=O)c1ccccc1` [L-737126], the figures for the EC90 in assay [1] and in assay [2] were 900 nM and 7 nM, respectively. For the same molecule, the EC50 was 20 nM in assay [3] and 8000 nM in assay [5]. In the assay on MT4, this molecule had a CC50 of 45000 nM. Also, the Ratio in assay [6] came to 45000.

Consider `Cc1cc(C)cc(S(=O)(=O)c2c(C(=O)NCC(=O)NN)[nH]c3ccc(Cl)cc23)c1`, for which the results for the EC90 in assay [1] and in assay [2] were 1000 nM and 30 nM, respectively. Besides, the 50% effective concentration (EC50) in assay [3] is 50 nM; in assay [4], 10 nM; in assay [5], 2000 nM. Also, in the assay with MT4, the CC50 is more than 100000 nM. For the same molecule, the Ratio in assay [6] is more than 10000.

As to `Cc1cc(C)cc(S(=O)(=O)c2c(C(N)=O)[nH]c3ccc(Cl)cc23)c1`, the EC90 in assay [1] came to 80 nM; in assay [2], 6 nM. Besides, the EC50 in assay [3] was determined as 30 nM; in assay [5], 600 nM. The same molecule registered a CC50 in the assay on MT4 of 15000 nM. Further, the Ratio in assay [6] came to 3750.

Regarding `NNC(=O)c1[nH]c2ccc(Cl)cc2c1S(=O)(=O)c1ccccc1`, the figures for the EC90 in assay [1] and in assay [2] were 3000 nM and 20 nM, respectively. For the same molecule, the results for the EC50 in assay [3] and in assay [5] were 400 nM and not below 100000 nM, respectively. The same molecule returned a CC50 in the assay with MT4 of more than 100000 nM. Besides, the Ratio in assay [6] was more than 10000.

These data come from ChEMBL document CHEMBL1148441, “Simple, short peptide derivatives of a sulfonylindolecarboxamide (L-737,126) active in vitro against HIV-1 wild type and variants carrying non-nucleoside reverse transcriptase inhibitor resistance mutations” (J Med Chem, 2004).
